This note sets out measurements from ChEMBL document CHEMBL3098060, “Antitumor potential of conjugable valinomycins bearing hydroxyl sites: in vitro studies” (ACS Med Chem Lett, 2013).

The test system of assay [1] is MCF7. The assay can be described thus: Cytotoxicity against human MCF7 cells assessed as cell survival after 24 to 72 hrs by MTT assay. It is filed as functional, cell-based. The essentials:
(§1)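 Cells seeded at 10,000 per well and treated with 0.0001–10 μM. Incubated at 37 °C in CO2 for 24, 48 or 72 h. Viable cells measured by MTT conversion. Time course shown at a fixed 0.01 μM.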

In assay [2] the test system is HepG2. The assay can be described thus: Cytotoxicity against human HepG2 cells after 72 hrs by MTT assay. It is filed as functional, cell-based. To be noted: HepG2, 72 h. In a few lines: (§2)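 Cells exposed to 0.0001–10 μM for 72 h. Viability by MTT conversion, expressed as % of cells viable. IC50 taken as the concentration giving 50% inhibition of survival, from concentration–viability profiles. Three independent experiments, each in duplicate, averaged.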

For assay [3], the system named is A2780. Put plainly: Cytotoxicity against human A2780 cells after 72 hrs by MTT assay. To be noted: A2780, 72 h. It is filed as functional, cell-based. In a few lines: as §2
Assay [4] has as its system MCF7. Put plainly: Cell cycle arrest in human MCF7 cells assessed as accumulation at G0/G1 phase at 0.05 uM after 24 hrs by propidium iodide staining-based FACS flow cytometric analysis (reference value: 64.34%). It is filed as functional.
Assay [5] concerns C6. Put plainly: Cytotoxicity against rat C6 cells after 72 hrs by MTT assay. It is filed as functional, cell-based. To be noted: C6, 72 h. The essentials: as §2
Assay [6] deals with MCF7. Put plainly: Cytotoxicity against human MCF7 cells assessed as cell survival at 0.0001 to 10 uM by MTT assay. To be noted: TDE = time-dependent effect. It is filed as functional, cell-based. The essentials: as §1
Assay [7] deals with MCF7. Put plainly: Cell cycle arrest in human MCF7 cells assessed as accumulation at S phase at 0.05 uM after 24 hrs by propidium iodide staining-based FACS flow cytometric analysis (reference value: 9.74%). It is filed as functional.
For assay [8], the system named is A2780. Put plainly: Cytotoxicity against human A2780 cells assessed as cell survival at 0.0001 to 10 uM by MTT assay. It is filed as functional, cell-based. To be noted: TDE = time-dependent effect. The essentials:
as §1

The subject of assay [9] is HepG2. The assay can be described thus: Cytotoxicity against human HepG2 cells assessed as cell survival after 24 to 72 hrs by MTT assay. It is filed as functional, cell-based. The essentials: as §1
Assay [10] deals with C6. The assay can be described thus: Cytotoxicity against rat C6 cells assessed as cell survival after 24 to 72 hrs by MTT assay. It is filed as functional, cell-based. The essentials: as §1
The subject of assay [11] is A2780. The assay can be described thus: Cytotoxicity against human A2780 cells assessed as cell survival after 24 to 72 hrs by MTT assay. It is filed as functional, cell-based. In a few lines: as §1
The test system of assay [12] is HepG2. The assay can be described thus: Cytotoxicity against human HepG2 cells assessed as cell survival at 0.0001 to 10 uM by MTT assay. It is filed as functional, cell-based. To be noted: TDE = time-dependent effect. The essentials: as §1
Assay [13] has as its system MCF7. Put plainly: Induction of mitochondrial membrane depolarization in human MCF7 cells after 72 hrs by JC-1 staining-based FACS flow cytometric analysis (reference value: 1%). It is filed as functional.
Assay [14] relates to MCF7. The assay can be described thus: Cytotoxicity against human MCF7 cells after 72 hrs by MTT assay. It is filed as functional, cell-based. To be noted: MCF7, 72 h. The essentials: as §2
In assay [15] the test system is MCF7. Put plainly: Cell cycle arrest in human MCF7 cells assessed as accumulation at G2/M phase at 0.05 uM after 24 hrs by propidium iodide staining-based FACS flow cytometric analysis (reference value: 25.92%). It is filed as functional.
Assay [16] deals with C6. The assay can be described thus: Induction of apoptosis in rat C6 cells assessed as fragmentation of mitochondrial network at 50 nM after 72 hrs by MitoTracker Red CMXRos staining-based fluorescence microscopy. It is filed as functional, cell-based. In a few lines:
(§3)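 C6 glioma cells seeded at 100,000 per well and treated 72 h at 37 °C, 5% CO2, with 50 nM or 1 μM depending on compound. Mitochondria stained with 25 nM MitoTracker Red CMXRos and network morphology imaged against untreated controls. Over 10 cells examined per experiment, 3 independent experiments.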

Assay [17] concerns C6. Put plainly: Cytotoxicity against rat C6 cells assessed as cell survival at 0.0001 to 10 uM by MTT assay. It is filed as functional, cell-based. To be noted: TDE = time-dependent effect. In a few lines: as §1
The test system of assay [18] is C6. The assay can be described thus: Selectivity ratio of IC50 for human MCF7 cells to IC50 for rat C6 cells. It is filed as functional. In a few lines: (§4)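 Ratio of two 72 h IC50 values, each from the same MTT viability assay. A2780, MCF-7, HepG2 and rat C6 glioma cells were treated at 0.0001–10 μM. Percent viability was calculated and IC50 taken as the concentration giving 50% survival inhibition. Means are from three independent experiments run in duplicate.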

Assay [19] concerns MCF7. Put plainly: Cell cycle arrest in human MCF7 cells assessed as accumulation at S phase at 5 uM after 24 hrs by propidium iodide staining-based FACS flow cytometric analysis (reference value: 9.74%). It is filed as functional.
Assay [20] relates to A2780. The assay can be described thus: Selectivity ratio of IC50 for human A2780 cells to IC50 for rat C6 cells. It is filed as functional. In a few lines:
as §4

Assay [21] relates to MCF7. The assay can be described thus: Cell cycle arrest in human MCF7 cells assessed as accumulation at G0/G1 phase at 5 uM after 24 hrs by propidium iodide staining-based FACS flow cytometric analysis (reference value: 64.34%). It is filed as functional.
Assay [22] concerns A2780. The assay can be described thus: Selectivity ratio of IC50 for human A2780 cells to IC50 for human HepG2 cells. It is filed as functional. The essentials: as §4
Assay [23] deals with HepG2. The assay can be described thus: Selectivity ratio of IC50 for human MCF7 cells to IC50 for human HepG2 cells. It is filed as functional. The essentials:
as §4

In assay [24] the test system is MCF7. The assay can be described thus: Cell cycle arrest in human MCF7 cells assessed as accumulation at G2/M phase at 5 uM after 24 hrs by propidium iodide staining-based FACS flow cytometric analysis (reference value: 25.92%). It is filed as functional.
The test system of assay [25] is C6. Put plainly: Induction of apoptosis in rat C6 cells assessed as fragmentation of mitochondrial network at 1 uM after 72 hrs by MitoTracker Red CMXRos staining-based fluorescence microscopy. It is filed as functional, cell-based. The essentials: as §3

The source made the active and inactive calls. The rule behind the calls is not given here.

Regarding `CC(C)[C@@H]1NC(=O)[C@H](C)OC(=O)[C@@H](C(C)C)NC(=O)[C@@H](C(C)C)OC(=O)[C@H](C(C)C)NC(=O)[C@H](C)OC(=O)[C@@H](C(C)(C)O)NC(=O)[C@@H](C(C)C)OC(=O)[C@H](C(C)C)NC(=O)[C@H](C)OC(=O)[C@@H](C(C)C)NC(=O)[C@@H](C(C)C)OC1=O`, the Activity entry in the assay with MCF7 [1] was “Dose-dependent effect”; in the assay on MCF7 [4], 55.44%; with MCF7 [6], “tde”; in the assay on MCF7 [7] it was 23.07%; with A2780 [8], “tde”; with HepG2 [9], “Dose-dependent effect”. In addition, the Activity result in the assay on C6 [10] was “Dose-dependent effect”; in the assay with A2780 [11], “Dose-dependent effect”; with HepG2 [12], “tde”; in the assay on MCF7 [13] it was 12.1%; in the assay on MCF7 [15] it was 21.49%; in the assay on C6 [17], “tde”. In addition, the IC50 in the assay with HepG2 [2] came to 4.3 nM; with A2780 [3], 4530 nM; in the assay on C6 [5], 2.4 nM; in the assay with MCF7 [14] it was 3850 nM. Also, the outcome in the assay with C6 [16] was Active.

For `CC(C)[C@@H]1NC(=O)[C@H](C)OC(=O)[C@@H](C(C)C)NC(=O)[C@@H](C(C)C)OC(=O)[C@H](C(C)C)NC(=O)[C@H](C)OC(=O)[C@@H](C(C)C)NC(=O)[C@@H](C(C)C)OC(=O)[C@H](C(C)C)NC(=O)[C@H](C)OC(=O)[C@@H](C(C)C)NC(=O)[C@@H](C(C)C)OC1=O` [VALINOMYCIN], the Activity entry was “Dose-dependent effect” with MCF7 [1]; 25.79% in the assay with MCF7 [19]; “tde” with MCF7 [6]; “tde” in the assay with A2780 [8]; “Dose-dependent effect” in the assay with HepG2 [9]; “Dose-dependent effect” in the assay with C6 [10]. For the same compound, the Activity result was “Dose-dependent effect” in the assay with A2780 [11]; “tde” with HepG2 [12]; 56.07% in the assay with MCF7 [21]; 16% in the assay on MCF7 [13]; 18.15% in the assay with MCF7 [24]; “tde” with C6 [17]. Further, the “Ratio IC50” value in the assay with C6 [18], in the assay with A2780 [20], with A2780 [22] and with HepG2 [23] was 3 throughout. Also, the half-inhibitory concentration (IC50) in the assay on HepG2 [2] came to 0.8 nM; in the assay on A2780 [3], 2180 nM; in the assay on C6 [5] it was 0.4 nM; in the assay on MCF7 [14] it was 1770 nM. Also, the outcome in the assay with C6 [16] was Active.

`CC(C)[C@@H]1NC(=O)[C@H](C)OC(=O)[C@@H](C(C)C)NC(=O)[C@@H](C(C)C)OC(=O)[C@H](C(C)(C)O)NC(=O)[C@H](C)OC(=O)[C@@H](C(C)C)NC(=O)[C@@H](C(C)C)OC(=O)[C@H](C(C)C)NC(=O)[C@H](C)OC(=O)[C@@H](C(C)C)NC(=O)[C@@H](C(C)C)OC1=O`: the Activity result with MCF7 [1] was “Dose-dependent effect”; in the assay on MCF7 [19], 25.57%; in the assay with MCF7 [6], “tde”; with A2780 [8], “tde”; in the assay with HepG2 [9], “Dose-dependent effect”; in the assay with C6 [10], “Dose-dependent effect”. Moreover, the Activity result in the assay on A2780 [11] was “Dose-dependent effect”; in the assay with HepG2 [12], “tde”; in the assay on MCF7 [21], 57.53%; in the assay on MCF7 [13] it was 15.6%; in the assay on MCF7 [24], 16.9%; with C6 [17] it was “tde”. The 50% inhibitory concentration (IC50) with HepG2 [2] amounted to 4.9 nM; with A2780 [3], 2510 nM; in the assay on C6 [5], 2.9 nM; in the assay with MCF7 [14], 3910 nM. Moreover, the outcome in the assay with C6 [16] was Active.

`CC(C)[C@@H]1NC(=O)[C@H](C)OC(=O)[C@@H](C(C)C)NC(=O)[C@@H](C(C)(C)O)OC(=O)[C@H](C(C)C)NC(=O)[C@H](C)OC(=O)[C@@H](C(C)C)NC(=O)[C@@H](C(C)C)OC(=O)[C@H](C(C)C)NC(=O)[C@H](C)OC(=O)[C@@H](C(C)C)NC(=O)[C@@H](C(C)C)OC1=O`: the IC50 with HepG2 [2] was 197 nM; in the assay on A2780 [3] it was more than 10000 nM; in the assay with C6 [5], 175 nM; with MCF7 [14], more than 10000 nM. Further, the Activity in the assay with MCF7 [19] is 24.6%; in the assay with MCF7 [21], 55.63%; with MCF7 [13], 8.9%; with MCF7 [24] it was 19.76%; in the assay with C6 [17] it was “tde”. Besides, in the assay on C6 [25], the outcome was Active.
